Test results published in ChEMBL document CHEMBL1148911, “Ardisinones A-E, novel diarylundecanones from Ardisia arborescens” (J Nat Prod, 2004).
Active and inactive are the calls of the source.

Assays:
Assay type in all cases: functional, organism-based
Escherichia coli = assay: Antibacterial activity against Escherichia coli after 24 hrs by disk diffusion assay
How it was run: (§1)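 Agar disk diffusion. Each organism was grown on agar medium, and plates were inoculated by spreading a spore or cell suspension evenly over the agar surface to give confluent growth. Compound-loaded disks were applied, and the zone of inhibition around each disk was measured at 24 and 48 h.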

Staphylococcus aureus = assay: Antibacterial activity against Staphylococcus aureus after 24 hrs by disk diffusion assay; how it was run: as §1
Bacillus subtilis = assay: Antibacterial activity against Bacillus subtilis after 24 hrs by disk diffusion assay; how it was run: as §1
[1] = system: Mycolicibacterium smegmatis; assay: Antibacterial activity against Mycobacterium smegmatis after 24 hrs by disk diffusion assay; how it was run: as §1
Candida albicans = assay: Antibacterial activity against Candida albicans after 48 hrs by disk diffusion assay; how it was run: as §1
Aspergillus niger = assay: Antibacterial activity against Aspergillus niger after 48 hrs by disk diffusion assay; how it was run: as §1

Measured: Activity

COc1cc(O)c(C(=O)CCCCCCCCCCc2c(O)cccc2OC(C)=O)c(O)c1
inactive: all assays above

COc1cc(O)c(C(=O)CCCCCCCCCCc2c(O)cccc2O)c(O)c1
inactive: all assays above
